Experimental data pooled from the literature.
Each line is one published result; the experiments were not run side by side.
Target: Serine/threonine-protein kinase PLK4 (PLK4, Homo sapiens, UniProt O00444)
Residues used in one study (O00444 1-970): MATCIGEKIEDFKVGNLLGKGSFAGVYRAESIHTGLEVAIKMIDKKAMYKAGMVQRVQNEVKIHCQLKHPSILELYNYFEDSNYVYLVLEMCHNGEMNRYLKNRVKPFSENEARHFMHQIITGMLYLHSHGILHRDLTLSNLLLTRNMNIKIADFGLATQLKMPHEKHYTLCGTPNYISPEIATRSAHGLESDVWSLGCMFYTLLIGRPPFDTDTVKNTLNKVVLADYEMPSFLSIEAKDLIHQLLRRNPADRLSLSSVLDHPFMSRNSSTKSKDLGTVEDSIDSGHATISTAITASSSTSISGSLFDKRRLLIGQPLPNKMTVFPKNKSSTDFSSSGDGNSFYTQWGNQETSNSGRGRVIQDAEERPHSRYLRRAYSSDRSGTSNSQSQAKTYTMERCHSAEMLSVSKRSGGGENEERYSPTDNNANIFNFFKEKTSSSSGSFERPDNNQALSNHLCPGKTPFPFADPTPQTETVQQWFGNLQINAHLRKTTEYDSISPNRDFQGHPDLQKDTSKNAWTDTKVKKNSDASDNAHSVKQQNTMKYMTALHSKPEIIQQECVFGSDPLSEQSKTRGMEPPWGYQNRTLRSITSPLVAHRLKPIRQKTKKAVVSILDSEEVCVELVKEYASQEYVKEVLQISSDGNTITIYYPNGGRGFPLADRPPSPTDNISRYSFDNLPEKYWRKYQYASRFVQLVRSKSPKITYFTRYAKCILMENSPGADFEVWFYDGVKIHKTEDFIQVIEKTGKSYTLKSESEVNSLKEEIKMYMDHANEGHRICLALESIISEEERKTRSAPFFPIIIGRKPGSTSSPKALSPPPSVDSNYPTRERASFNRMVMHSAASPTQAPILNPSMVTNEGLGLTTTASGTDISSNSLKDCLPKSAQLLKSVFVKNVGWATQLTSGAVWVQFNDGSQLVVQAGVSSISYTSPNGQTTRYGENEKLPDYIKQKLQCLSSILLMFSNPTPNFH

Cc1cc(C)c(-n2ccn3nc(-c4cccnc4)cc23)cc1NC(=O)c1cc(C#N)cc(S(F)(F)(F)(F)F)c1  remaining binding (cell-free assay; competition with immobilised ligand; 0.1 µM): 64.1%
Nc1ncc2c(n1)-c1c([nH]c3ccc(C#CC4CC4)cc13)CCCC2  remaining binding (binding; competition with immobilised ligand; 1 µM): 87%
COc1ncc2cc3ccccc3nc2c1C#N  remaining binding (cell-free assay; competition with immobilised ligand; 5 µM): 100%
CNC(=O)[C@@H]1CC[C@@H](n2c(-c3ccc4cnccc4c3)nc3ccc(C(=O)NCc4cccc(C(N)=O)c4)cc32)C1  remaining binding (binding; competition with immobilised ligand; 1 µM): 100%
CC(=O)c1c(NS(C)(=O)=O)c2cc(-c3ccc(Cl)cc3)c(-c3ccc(Cl)cc3Cl)nc2n(C)c1=O  remaining binding (cell-free assay; competition with immobilised ligand; 1 µM): 100%
CN(C)c1ncc(F)c(-c2cnn3ncccc23)n1  remaining binding (binding; 1 µM): 100%
C=CC(=O)N1CCC(C(=O)NCC(=O)N2CCN(c3nc(-c4cnc(N)nc4C(F)F)nc(N4CCOCC4)n3)CC2)CC1  remaining binding (binding; competition with immobilised ligand; 1 µM): 89%
O=C1CCc2cc(Nc3cc(OC4CCOCC4)c([N+](=O)[O-])cc3Cl)ccc2N1  remaining binding (cell-free assay; competition with immobilised ligand; 1 µM): 86%
N[C@H]1CCN(c2nccc(-c3cnn4ncccc34)n2)C1  remaining binding (binding; 1 µM): 100%
CC(C)(C)c1ccc(-c2nc(CBr)nn2-c2cccc(O)c2)cc1  remaining binding (cell-free assay; competition with immobilised ligand; 10 µM): 88%
N#Cc1ccccc1CSc1nnc2c(n1)[nH]c1ccccc12  remaining binding (binding; competition with immobilised ligand; 10 µM): 100%
Cc1cnc(Nc2ccc(C(=O)N3CCC(N4CCCC4)CC3)cc2)nc1-c1cc2ccccc2s1  remaining binding (binding; competition with immobilised ligand; 1 µM): 14%
Cc1cnn2ncc(-c3ccnc(N(C)C)n3)c2c1  remaining binding (binding; 1 µM): 74%
CC(C)(O)c1cncc(-c2nc3ccc(F)cc3n2C2CC2)c1  remaining binding (cell-free assay; competition with immobilised ligand; 1 µM): 79%
COc1ccnn2ncc(-c3ccnc(N(C)C)n3)c12  remaining binding (binding; 1 µM): 69%
O=C(Nc1c[nH]nc1C(=O)NC1CCNCC1)c1cc(F)cc(F)c1  remaining binding (binding; competition with immobilised ligand; 1 µM): 97%
CN(C(=O)c1ccccc1)c1cc(N(C)c2ccc3c(c2)CCc2ccc(C(=O)NCCN4CCOCC4)cc2C3=O)ccc1F  remaining binding (cell-free assay; competition with immobilised ligand; 1 µM): 93%
C[C@@H]1CN(c2ccc3ncc(-c4ccc5[nH]nc(C6CC6)c5c4)n3n2)C[C@H](C)O1  remaining binding (binding; competition with immobilised ligand; 50 nM): 88%
C[C@@H]1CCN(c2nccc(-c3cnn4ncccc34)n2)C1  remaining binding (binding; 1 µM): 100%
O=C(NCCCN1CCOCC1)c1ccc(Nc2ncc(Cl)c(-c3ccc(Cl)s3)n2)cc1  remaining binding (binding; competition with immobilised ligand; 1 µM): 38%
Cc1c[nH]c2nccc(Oc3c(F)cc(Nc4cc(Cl)nc(N)n4)cc3F)c12  remaining binding (cell-free assay; competition with immobilised ligand; 0.1 µM): 82%
c1cnn2ncc(-c3ccnc(N4CCC45COC5)n3)c2c1  remaining binding (binding; 1 µM): 79%
O=C(N1CCS(=O)(=O)CC1)N1C[C@H](c2ccc(OC(F)(F)F)cc2)C[C@H](c2nc(C3CC3)no2)C1  remaining binding (cell-free assay; competition with immobilised ligand; 1 µM): 100%
CN(C)c1nccc(-c2cnn3ncccc23)n1  remaining binding (binding; 1 µM): 96%
O=C(NCCCN1CCOCC1)c1ccc(Nc2nccc(-c3cc4ccccc4s3)n2)cc1  remaining binding (binding; competition with immobilised ligand; 1 µM): 58%
CCC(=O)N[C@H]1CC[C@@H](C(=O)N(C)c2ccc(-c3nc4ccccc4o3)cc2)C1  remaining binding (cell-free assay; competition with immobilised ligand; 1 µM): 78%
